From ChEMBL document CHEMBL1131024, “N-Arylalkyl pseudopeptide inhibitors of farnesyltransferase” (J Med Chem, 1998)
In brackets after ≈: the same amount, converted by molar mass.

What was measured:
[1] = target: Protein farnesyltransferase (Homo sapiens, UniProt P49354+P49356); experiment: Inhibition of [3H]FPP incorporation into recombinant human Ha-Ras by Farnesyltransferase; assay type: protein-complex assay
How it was run: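 FTase, either purified from bovine brain or homogeneous human recombinant, transferred [³H]FPP onto recombinant Ha-Ras. Total protein was acid-precipitated and protein-bound FPP was counted by scintillation. IC50 is the concentration inhibiting 50% of [³H]FPP incorporation.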

[2] = tested on: Rat1; experiment: Inhibition of colony formation in Rat 1-v-ras-transformed cells in soft agar; assay type: functional
How it was run: (§1)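 Rat1 cells transformed by v-ras or v-raf were grown in soft agar for about 2 weeks, fed twice weekly. MIC is the minimum concentration reducing colony size and number relative to vehicle-treated controls.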

[3] = target: Protein farnesyltransferase (Mus musculus, UniProt Q61239+Q8K2I1); experiment: Inhibition of post-translational processing of v-Ras protein in NIH3T3 cells; assay type: functional, cell-based
How it was run: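 v-ras-transformed NIH 3T3 cells were incubated 24 h with compound or solvent control and labeled with [³⁵S]methionine over the final 20 h. Processed (farnesylated) Ras was resolved by SDS-PAGE. Lovastatin at 15 µM served as positive control.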

[4] = tested on: NIH3T3; experiment: Highest nontoxic concentration in NIH3T3 cells by MTT staining; assay type: functional, Mus musculus
How it was run: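 NIH 3T3 cells were exposed to compound for 48 h, and viability was read by MTT staining. The endpoint is the highest concentration the cells tolerated.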

[5] = target: Geranylgeranyl transferase type I (Bos taurus, UniProt P29702+Q5EAD5); experiment: Inhibition of bovine Geranylgeranyl transferase type I; assay type: protein-complex assay
[6] = tested on: Rat1; experiment: Inhibition of colony formation in Rat 1-v-raf-transformed cells in soft agar; assay type: functional; how it was run: as §1
[7] = target: T1, Protein farnesyltransferase (Bos taurus, UniProt P29702+P49355); experiment: Inhibition of bovine brain Farnesyltransferase at 1 nM
How it was run: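 Bovine brain FTase at approximately 1 nM transferred [³H]FPP onto recombinant human Ha-Ras. Acid-precipitated protein-bound label was counted by scintillation. IC50 is the concentration giving 50% inhibition of incorporation.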

[8] = target: T1, Protein farnesyltransferase; experiment: Inhibition of bovine brain Farnesyltransferase at 10 pM; settings: in the assay text read “at approximately 1 nM” for “at 10 pM”

Compound | IC50 [1] | IC50 [5] | further results
CC[C@@H](C)[C@@H](CN(Cc1ccccc1)[C@@H](Cc1ccccc1)C(=O)N[C@@H](CCSC)C(=O)O)NC[C@@H](N)CS | 1400 nM | – | –
CC[C@@H](C)[C@@H](C(=O)N[C@H]1CCOC1=O)N(C)C[C@@H](NC[C@@H](N)CS)[C@H](C)CC | – | – | MIC [2]: 500 µM (≈ 208 µg/mL); IC50 [3]: 25000 nM; CTE [4]: 500 µM
CC[C@@H](C)[C@@H](CN(CC(=O)N[C@@H](CCSC)C(=O)OC)Cc1cccc2ccccc12)NC[C@@H](N)CS | – | – | MIC [6]: > 5 µM; MIC [2]: 2.5 µM (≈ 1.37 µg/mL); IC50 [3]: 500 nM; CTE [4]: 5 µM
CC[C@@H](C)[C@@H](CN[C@@H](Cc1ccccc1)C(=O)N[C@@H](CCO)C(=O)O)NC[C@@H](N)CS | – | 10000 nM | IC50 [7]: 26 nM
CCC[C@H](NC[C@@H](NC[C@@H](N)CS)[C@H](C)CC)C(=O)N[C@@H](CCO)C(=O)O | – | 10000 nM | IC50 [8]: 27 nM
CC[C@@H](C)[C@@H](CN(CC(=O)N[C@@H](CCO)C(=O)O)Cc1cccc2ccccc12)NC[C@@H](N)CS | 0.123 nM | 10 nM | –
CCC(C)[C@@H](CN(CC(=O)N[C@@H](CCSC)C(=O)OC)Cc1ccccc1)NC[C@@H](N)CS (stereo partly specified) | – | – | IC50 [3]: 100 nM; CTE [4]: 10 µM
CC[C@@H](C)[C@@H](CN(C)[C@@H](Cc1ccccc1)C(=O)N[C@@H](CCO)C(=O)O)NC[C@@H](N)CS | 1600 nM | – | –
CC[C@@H](C)[C@@H](CN(CC(=O)N[C@@H](CCSC)C(=O)O)Cc1ccccc1)NCCCS | 2.2 nM | 39000 nM | –
CC[C@@H](C)[C@H](NC[C@@H](NC[C@@H](N)CS)[C@H](C)CC)C(=O)N[C@H]1CCOC1=O | – | – | MIC [6]: > 1000 µM; MIC [2]: 1000 µM (≈ 403 µg/mL); IC50 [3]: 100000 nM; CTE [4]: >1000 µM

The next lines start with results.

IC50 [1] | IC50 [5] | Compound | further results
4.8 nM | 5750 nM | CC[C@@H](C)[C@@H](CN[C@@H](Cc1ccccc1)C(=O)N[C@@H](CCSC)C(=O)O)NC[C@@H](N)CS | –
25 nM | 4700 nM | CC[C@@H](C)[C@@H](CN(C)[C@H](C(=O)N[C@@H](CCSC)C(=O)O)[C@@H](C)CC)NC[C@@H](N)CS | –
30 nM | – | CC[C@@H](C)[C@@H](CN[C@H](C(=O)N[C@@H](CCSC)C(=O)O)[C@@H](C)CC)NC[C@@H](N)CS | –
1.2 nM | 450 nM | CC[C@@H](C)[C@@H](CN(CC(=O)N[C@@H](CCSC)C(=O)O)Cc1ccccc1)NC[C@@H](N)CS | –
20 nM | – | CC[C@H](C)[C@H](NC[C@@H](NC[C@@H](N)CS)[C@@H](C)CC)C(=O)N[C@@H](CCO)C(=O)O | –
21 nM | 43000 nM | CCC[C@@H](C(=O)N[C@@H](CCO)C(=O)O)N(C)C[C@@H](NC[C@@H](N)CS)[C@H](C)CC | –
– | 10000 nM | CC[C@@H](C)[C@@H](CN(C)CC(=O)N[C@@H](CCO)C(=O)O)NC[C@@H](N)CS | IC50 [8]: 83 nM
42 nM | – | CC[C@@H](C)[C@@H](CN(C)[C@@H](Cc1ccccc1)C(=O)N[C@@H](CCSC)C(=O)O)NC[C@@H](N)CS | –
